The source made the active and inactive calls. No cut-off for these calls is given here.
Experiments:
[1] = system: Plasmodium berghei; test: Antimalarial activity against Plasmodium berghei ANKA infected in C57Bl6 mouse at 40 mg/kg/day, po on days 3 to 5 by Thompson test; assay type: functional
[2] = system: Salmonella typhimurium; test: Mutagenic activity in Salmonella typhimurium TA98 at 500 ug/ml by Ames test in presence of S9 fractions; assay type: toxicity, organism-based, S9 Fraction; settings: salmonella enterica subsp. enterica serovar typhimurium
Outline: (§1)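 Ames test in Salmonella typhimurium TA98 and TA100 at 500 μg/mL, with and without S9.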

[3] = Selectivity index, ratio of IC50 for human HepG2 cells to IC50 for chloroquine susceptible Plasmodium falciparum D6; assay type: toxicity, cell-based; settings: read-out: Ratio IC50
[4] = system: Plasmodium falciparum; test: Antimalarial activity against chloroquine-susceptible Plasmodium falciparum D6 after 48 hrs by [3H]hypoxanthine incorporation assay; assay type: functional, organism-based
Outline: (§2)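 P. falciparum D6 (Sierra I/UNC clone), W2 (Indochina I clone), TM91C235 (South-East Asian clone) cultured with compound; growth inhibition by [3H]hypoxanthine incorporation (modified Desjardins/Milhous method). Chloroquine, mefloquine, artemisinin as positive controls. IC50 in nM; technical triplicates, curve fits R2 0.96–1.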

[5] = Half life in human liver microsomes at 1 uM by LC-MS/MS analysis; assay type: ADME
[6] = system: Plasmodium berghei; test: Antimalarial activity against Plasmodium berghei ANKA infected in C57Bl6 mouse assessed as reduction of parasitemia at 20 mg/kg/day, po administered for day 3 to 5 measured on day 6 by Thompson test; assay type: functional, organism-based
Outline: (§3)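 Modified Thompson test: C57Bl6 female mice inoculated intraperitoneally on day 0 with 1×10^6 P. berghei ANKA-infected erythrocytes; compound suspended in 0.5% hydroxyethylcellulose–0.1% Tween 80, given orally once daily on days 3, 4 and 5 post infection. Parasitemia by Giemsa-stained thin tail-blood smears on days 0, 3, 6, 10, 13, 17, 20, 24, 27, 31. Cure = survival without parasitemia to day 31.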

[7] = Inhibition of beta hematin formation measured as hemin equivalent after 18 hrs; assay type: physicochemical
Outline: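 Hemin (16 mM in DMSO) mixed with compound at 0.125–5 mol equiv to hemin, plus water and 8 M acetate buffer pH 5.2, 25% DMSO final. Incubated 18 h at 37 °C. Pellet washed with DMSO, dissolved in 0.1 M NaOH, absorbance read at 405 nm (corrected at 670 nm) against a hemin calibration.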

[8] = target: hERG (KCNH2) (Homo sapiens, UniProt Q12809); test: Inhibition of human ERG expressed in CHO cells at 5 uM by patch plate method; assay type: cell-based; settings: CHO cells that express human ERG
Sequence of hERG (KCNH2) (Q12809 whole entry): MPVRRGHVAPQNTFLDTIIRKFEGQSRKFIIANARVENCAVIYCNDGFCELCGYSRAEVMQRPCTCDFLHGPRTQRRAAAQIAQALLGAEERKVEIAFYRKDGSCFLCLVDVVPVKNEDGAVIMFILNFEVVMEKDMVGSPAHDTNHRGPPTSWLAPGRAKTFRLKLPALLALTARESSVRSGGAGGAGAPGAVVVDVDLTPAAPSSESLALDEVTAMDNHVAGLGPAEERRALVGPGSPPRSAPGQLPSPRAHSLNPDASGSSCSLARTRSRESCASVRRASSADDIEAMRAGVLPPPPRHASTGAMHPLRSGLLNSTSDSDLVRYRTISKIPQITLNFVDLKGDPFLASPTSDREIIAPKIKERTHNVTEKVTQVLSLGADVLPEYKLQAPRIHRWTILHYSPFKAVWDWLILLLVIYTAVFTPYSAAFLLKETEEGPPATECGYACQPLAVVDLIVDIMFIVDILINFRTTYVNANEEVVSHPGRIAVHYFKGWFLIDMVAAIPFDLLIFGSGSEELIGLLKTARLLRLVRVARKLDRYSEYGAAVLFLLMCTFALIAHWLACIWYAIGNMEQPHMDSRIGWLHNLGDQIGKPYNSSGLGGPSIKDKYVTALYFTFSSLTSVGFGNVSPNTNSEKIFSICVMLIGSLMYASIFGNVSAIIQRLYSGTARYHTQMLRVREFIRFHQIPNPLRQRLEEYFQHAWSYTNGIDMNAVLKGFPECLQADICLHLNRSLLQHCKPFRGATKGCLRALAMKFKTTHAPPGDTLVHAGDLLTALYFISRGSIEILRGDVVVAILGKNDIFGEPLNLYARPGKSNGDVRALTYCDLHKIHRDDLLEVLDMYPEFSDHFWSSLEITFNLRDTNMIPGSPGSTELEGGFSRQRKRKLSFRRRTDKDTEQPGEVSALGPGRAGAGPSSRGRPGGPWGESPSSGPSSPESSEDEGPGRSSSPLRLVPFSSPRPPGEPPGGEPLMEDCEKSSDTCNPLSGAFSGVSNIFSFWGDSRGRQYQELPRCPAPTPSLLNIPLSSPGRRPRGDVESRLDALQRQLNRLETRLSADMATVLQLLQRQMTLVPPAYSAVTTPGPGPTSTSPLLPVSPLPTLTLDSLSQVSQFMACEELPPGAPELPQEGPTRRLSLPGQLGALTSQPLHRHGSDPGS

[9] = system: Plasmodium berghei; test: Antimalarial activity against Plasmodium berghei ANKA infected in C57Bl6 mouse at 160 mg/kg/day, po measured on day 3 to 5 by Thompson test; assay type: functional
[10] = system: HepG2; test: Cytotoxicity against human HepG2 cells after 48 hrs by MTT assay; assay type: cell-based; settings: HepG2, 48 h
[11] = system: Plasmodium berghei; test: Antimalarial activity against Plasmodium berghei ANKA infected in C57Bl6 mouse assessed as curative effect at 20 to 40 mg/kg/day, po administered for day 3 to 5 by Thompson test
[12] = system: Mus musculus; test: Toxicity in Plasmodium berghei ANKA infected C57Bl6 mouse at 160 mg/kg/day, po administered for 3 days measured 2 times a day for 31 days; assay type: organism-based; settings: in vivo, 744 h
[13] = system: Plasmodium berghei; test: Antimalarial activity against Plasmodium berghei ANKA infected in C57Bl6 mouse at 80 mg/kg/day, po measured on day 3 to 5 by Thompson test; assay type: functional
[14] = system: Plasmodium berghei; test: Antimalarial activity against Plasmodium berghei ANKA infected in po dosed C57Bl6 mouse administered on day 3 to 5 by Thompson test; assay type: functional; outline: as §3
[15] = Half life in mouse liver microsomes at 1 uM by LC-MS/MS analysis; assay type: ADME
[16] = system: Salmonella typhimurium; test: Mutagenic activity in Salmonella typhimurium TA100 at 500 ug/ml by Ames test in absence of S9 fractions; assay type: toxicity, organism-based; settings: salmonella enterica subsp. enterica serovar typhimurium; outline: as §1
[17] = system: Plasmodium berghei; test: Antimalarial activity against sporozoite stage of Plasmodium berghei infected in human Huh7 cells assessed as inhibition of parasite infection pre-incubated for 24 hrs followed by parasite infection measured after 48 hrs by bioluminescence assay; assay type: functional, organism-based; settings: Huh-7
[18] = system: Salmonella typhimurium; test: Mutagenic activity in Salmonella typhimurium TA98 at 500 ug/ml by Ames test in absence of S9 fractions; assay type: toxicity, organism-based; settings: salmonella enterica subsp. enterica serovar typhimurium; outline: as §1
[19] = system: Plasmodium berghei; test: Antimalarial activity against Plasmodium berghei ANKA infected in C57Bl6 mouse at 20 mg/kg/day, po on days 3 to 5 by Thompson test; assay type: functional
[20] = system: Plasmodium falciparum; test: Antimalarial activity against chloroquine-resistant Plasmodium falciparum W2 after 48 hrs by [3H]hypoxanthine incorporation assay; assay type: functional, organism-based; outline: as §2
[21] = system: Plasmodium falciparum; test: Antimalarial activity against mutidrug resistant Plasmodium falciparum TM91C235 after 48 hrs by [3H]hypoxanthine incorporation assay; assay type: functional, organism-based; outline: as §2
[22] = target: Voltage-gated inwardly rectifying potassium channel KCNH2 (Homo sapiens, UniProt Q12809); test: Inhibition of human ERG expressed in CHO cells by patch plate method; assay type: cell-based
Sequence of Voltage-gated inwardly rectifying potassium channel KCNH2 (Q12809 whole entry): as above

[23] = Octanol-water partition coefficient, logP of the compound; assay type: physicochemical
[24] = system: Plasmodium berghei; test: Antimalarial activity against Plasmodium berghei ANKA infected in C57Bl6 mouse at 10 mg/kg/day, po on days 3 to 5 by Thompson test; assay type: functional
[25] = system: Salmonella typhimurium; test: Mutagenic activity in Salmonella typhimurium TA100 at 500 ug/ml by Ames test in presence of S9 fractions; assay type: toxicity, organism-based, S9 Fraction; settings: salmonella enterica subsp. enterica serovar typhimurium; outline: as §1
[26] = system: Plasmodium berghei; test: Antimalarial activity against sporozoite stage of Plasmodium berghei infected in human Huh7 cells assessed as remaining parasite infection at 5 uM pre-incubated for 24 hrs followed by parasite infection measured after 48 hrs by bioluminescence assay; settings: Huh-7
[27] = system: Plasmodium berghei; test: Antimalarial activity against Plasmodium berghei ANKA infected in C57Bl6 mouse assessed as reduction of parasitemia at 160 mg/kg/day, po administered for day 3 to 5 measured on day 6 to 14 by Thompson test; assay type: functional, organism-based; outline: as §3

## CC(CCNCC12CC3CC(CC(C3)C1)C2)Nc1ccnc2cc(Cl)ccc12 (stereo not drawn)
[1]
  MST: 17.2 days
[2]
  Activity: Non-toxic
[3]
  selectivity ratio: 305
[4]
  IC50: 10 nM
[5]
  half-life at 1 µM: 1 h
[6]
  Activity: Active
[7]
  IC50: 1.84 equiv
[8]
  inhibition at 5 µM: 11.7%
[9]
  MST: >31 days
[10]
  IC50: 3040 nM
[11]
  Activity: inactive
[12]
  Activity: Non-toxic
[13]
  MST: >31 days
[14]
  Activity: Dose dependent effect
  MAC: 10 mg/kg/day
  MCD: 80 mg/kg/day
[15]
  half-life at 1 µM: 1 h
[16]
  Activity: Non-toxic
[17]
  IC50: 1000 nM
[18]
  Activity: Non-toxic
[19]
  MST: 15.2 days
[20]
  IC50: 10 nM
[21]
  IC50: 10 nM
[22]
  IC50: > 5000 nM
[23]
  logP: 3.85
[24]
  MST: 13 days
[25]
  Activity: Non-toxic
[26]
  % infection at 5 µM: 0.1%

## CC(CCCNCCC12CC3CC(CC(C3)C1)C2)Nc1ccnc2cc(Cl)ccc12 (stereo not drawn)
[3]
  selectivity ratio: 1900
[4]
  IC50: 7 nM
[5]
  half-life at 1 µM: 1 h
[9]
  MST: 21.4 days
[10]
  IC50: 13300 nM
[12]
  Activity: Non-toxic
[15]
  half-life at 1 µM: 1 h
[20]
  IC50: 26 nM
[21]
  IC50: 14 nM
[27]
  Activity: Active

— ChEMBL document CHEMBL3758104, “Reinvestigating Old Pharmacophores: Are 4-Aminoquinolines and Tetraoxanes Potential Two-Stage Antimalarials?” (J Med Chem, 2016)
